Ten compounds from ChEMBL document CHEMBL4699419, “Antileishmanial assessment of isoxazole derivatives against L. donovani” (RSC Med Chem, 2020) can be followed below.

The source made the active and inactive calls. No cut-off for these calls is given here.

In one series the test system is Leishmania amazonensis. The series can be described thus: Antileishmanial activity against promastigote form of Leishmania amazonensis (IFLA/BR/1967/PH8 strain) assessed as reduction in parasite viability incubated for 72 hrs by MTT assay. The format is functional, organism-based. The settings on record: IFLA/BR/1967/PH8, 72 h. In general terms: Tetrazolium assays rely on reduction of a dye to a coloured formazan, in cell work by metabolically active cells.
Regarding `O=[N+]([O-])c1ccc(-c2cc(-c3ccc(CCl)cc3)on2)o1`, the 50% inhibitory concentration (IC50) (usually the point on the concentration scale where inhibition reaches its midpoint) worked out at 3.5 µM.

A further series has as its system Leishmania amazonensis. The series can be described thus: Antileishmanial activity against intracellular amastigote stage of Leishmania amazonensis (IFLA/BR/1967/PH8 strain) assessed as reduction in parasite viability incubated for 24 hrs by Neubauer chamber cell counting method. It counts as functional, organism-based. The settings on record: IFLA/BR/1967/PH8, 24 h.
With `O=[N+]([O-])c1ccc(-c2cc(-c3ccc(CCl)cc3)on2)o1`, the IC50 amounted to 0.6 µM.

Another series deals with Leishmania amazonensis. The series can be described thus: Antileishmanial activity against promastigote form of Leishmania amazonensis. It counts as functional, organism-based.
Details: not given
As to `COc1cc(-c2cc(-c3cc(OC)c(OC)c(OC)c3)on2)cc(OC)c1OC`, it took 18.3 µM to reach half-maximal inhibition (IC50).
Same read-out and setting: under `COc1cc(-c2cc(-c3ccc4c(c3)OCO4)no2)cc(OC)c1OC` stands 18.3 µM.

Another series has as its system Leishmania amazonensis. The series can be described thus: Antileishmanial activity against intracellular amastigote stage of Leishmania amazonensis. The format is functional, organism-based.
Details: not given
`COc1cc(-c2cc(-c3cc(OC)c(OC)c(OC)c3)on2)cc(OC)c1OC` yielded an IC50 of 2.9 µM.
In turn, `COc1cc(-c2cc(-c3ccc4c(c3)OCO4)no2)cc(OC)c1OC` had an IC50 of 2.9 µM.

The next series concerns Leishmania donovani. Briefly: Antileishmanial activity against late log phase promastigote stage of Leishmania donovani MHOM/IN/80/Dd8 harboring luciferase reporter gene incubated for 72 hrs by Steady-Glo luminescence assay. The settings on record: Leishmania donovani, MHOM/IN/80/Dd8, 72 h; read-out: IC50. The format is functional, organism-based. The method, boiled down:
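Luciferase-transfected promastigotes kept at 25 ± 1 °C in medium 199 + 10% heat-inactivated FCS + G418 (20 μg ml–1). Late-log cells (5 × 10^5 per well) grown 72 h with graded compound concentrations from DMSO, DMSO dilution controls. Aliquot mixed 1:1 with Steady-Glo, luminescence (RLU) read; % inhibition vs control. IC50 by Probit regression, three independent experiments.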
In general terms: In a reporter assay the amount or activity of a reporter protein is the signal.
For the compound `COC(=O)c1c(NCc2ccc(OC)cc2OC)noc1-c1ccc(Cl)cc1Cl`, the IC50 came to 8.34 µM.
The same measure, in the same setting: the same measure for `COC(=O)c1c(NCCNc2ccnc3cc(Cl)ccc23)noc1-c1ccc(Cl)cc1Cl`: 1.86 µM; for `CCCCCCCCCCCCCCCCOP(=O)([O-])OCC[N+](C)(C)C` [MILTEFOSINE]: 2.52 µM.
The same measure, in the same setting: the same measure for `COC(=O)c1c(NCc2ccccc2)noc1-c1ccc([N+](=O)[O-])cc1`: 3.9 µM.
For the compound `COC(=O)c1c([N+](=O)[O-])noc1-c1ccccc1F`, the IC50 turned out to be 2.87 µM.
In the case of `COC(=O)c1c(NCc2ccc(Cl)cc2)noc1-c1ccc(Cl)cc1Cl`, the half-maximal inhibitory concentration (IC50) came out at 14.1 µM.
For the compound `COC(=O)c1c(NCCCCNc2ccnc3cc(Cl)ccc23)noc1-c1cc2c(cc1[N+](=O)[O-])OCO2`, the concentration for half-maximal inhibition (IC50) worked out at 4.5 µM.

In the next series the test system is Leishmania donovani. The series can be described thus: Antileishmanial activity against Leishmania donovani MHOM/IN/80/Dd8 promastigotes harboring luciferase reporter gene infected in mouse J774 cells assessed as inhibition of amastigote growth incubated for 72 hrs by Steady-Glo luminescence assay. The format is functional, organism-based. The conditions noted are these: Leishmania donovani, MHOM/IN/80/Dd8, J774, 72 h; read-out: IC50. The method, boiled down:
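J774A.1 mouse macrophages (2 × 10^5 per well, RPMI-1640 + 10% FCS, 37 °C CO2) infected after 24 h with stationary-phase luciferase-transgenic promastigotes at 1:10 macrophage:parasite; compounds in complete medium for 72 h at 37 °C. Medium swapped for PBS, Steady-Glo added, luminescence read; % inhibition vs untreated control RLU. IC50 by Probit log dose/response regression, three independent experiments.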
`COC(=O)c1c(NCc2ccc(OC)cc2OC)noc1-c1ccc(Cl)cc1Cl`: the IC50 amounted to 5.48 µM.
Turning to `COC(=O)c1c(NCCNc2ccnc3cc(Cl)ccc23)noc1-c1ccc(Cl)cc1Cl`, the IC50 stood at 0.85 µM.
Still for that read-out and setting: the same measure for `CCCCCCCCCCCCCCCCOP(=O)([O-])OCC[N+](C)(C)C` [MILTEFOSINE]: 9.25 µM; for `COC(=O)c1c(NCc2ccccc2)noc1-c1ccc([N+](=O)[O-])cc1`: 13.8 µM; for `COC(=O)c1c([N+](=O)[O-])noc1-c1ccccc1F`: 16.1 µM.
Still for that read-out and setting: the same measure for `COC(=O)c1c(NCc2ccc(Cl)cc2)noc1-c1ccc(Cl)cc1Cl`: 3.1 µM; for `COC(=O)c1c(NCCCCNc2ccnc3cc(Cl)ccc23)noc1-c1cc2c(cc1[N+](=O)[O-])OCO2`: 8.49 µM.

System in another series: not listed separately
Briefly: Cytotoxicity against mouse J774A1 cells assessed as reduction in cell viability incubated for 48 hrs by MTT assay. The format is cell-based, J774.A1.
Details: not given
Summed up:
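J774A.1 macrophages, 0.2 × 10^6 per well, incubated overnight at 37 °C in 5% CO2, then exposed to compounds in DMSO for 48 h, with DMSO dilutions as controls. Viability read by MTT formazan at 600 nm. CC50 = 50% viability reduction versus medium-only cells, from probit regression; three independent experiments.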
Regarding `COC(=O)c1c(NCc2ccc(OC)cc2OC)noc1-c1ccc(Cl)cc1Cl`, the CC50 (as a rule, the concentration at which the toxic effect on the cells reaches its halfway point) at 48 h was found to be 32.1 µM.
Still for that read-out and setting: the same measure for `COC(=O)c1c(NCCNc2ccnc3cc(Cl)ccc23)noc1-c1ccc(Cl)cc1Cl`: 3.45 µM.
In the case of `CCCCCCCCCCCCCCCCOP(=O)([O-])OCC[N+](C)(C)C` [MILTEFOSINE], the half-maximal cytotoxic concentration (CC50) at 48 h was 53.3 µM.
For `COC(=O)c1c(NCc2ccccc2)noc1-c1ccc([N+](=O)[O-])cc1`, the cytotoxic concentration (CC50) at 48 h is 85.4 µM.
Turning to `COC(=O)c1c(NCc2ccc(Cl)cc2)noc1-c1ccc(Cl)cc1Cl`, the CC50 at 48 h was determined as 176 µM.
Still for that read-out and setting: the same measure for `COC(=O)c1c(NCCCCNc2ccnc3cc(Cl)ccc23)noc1-c1cc2c(cc1[N+](=O)[O-])OCO2`: 67.7 µM.

System in a further series: not listed separately
Briefly: Selectivity index, ratio of CC50 for mouse J774.A1 cells to IC50 for amastigote form of Leishmania donovani MHOM/IN/80/Dd8. The format is toxicity. The settings on record: read-out: Ratio CC50/IC50. Summed up:
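Macrophages infected at a 1:10 ratio with stationary promastigotes, then treated 72 h at 37 °C; luminescence read with Steady-Glo. IC50 values from probit analysis.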
Take `COC(=O)c1c(NCc2ccc(OC)cc2OC)noc1-c1ccc(Cl)cc1Cl`: the selectivity ratio is 6.
On the same count and under the same terms, the same measure for `COC(=O)c1c(NCCNc2ccnc3cc(Cl)ccc23)noc1-c1ccc(Cl)cc1Cl`: 4.05; for `CCCCCCCCCCCCCCCCOP(=O)([O-])OCC[N+](C)(C)C` [MILTEFOSINE]: 5.76; for `COC(=O)c1c(NCc2ccccc2)noc1-c1ccc([N+](=O)[O-])cc1`: 6.16.
The same measure, in the same setting: the same measure for `COC(=O)c1c([N+](=O)[O-])noc1-c1ccccc1F`: 2.19; for `COC(=O)c1c(NCc2ccc(Cl)cc2)noc1-c1ccc(Cl)cc1Cl`: 56.6.
Turning to `COC(=O)c1c(NCCCCNc2ccnc3cc(Cl)ccc23)noc1-c1cc2c(cc1[N+](=O)[O-])OCO2`, the selectivity ratio came out at 7.97.

A further series relates to Leishmania donovani. Briefly: Antileishmanial activity against Leishmania donovani amastigotes infected in golden hamster assessed as reduction in parasite burden in spleen at 50 mg/kg, ip initiated after 2 days of pre-treatment biopsy administered for 5 days and measured on day 7 by giemsa staining based assay relative to control. The format is functional. The settings on record: 168 h, time 7 day. Summed up: (§1)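 Male inbred golden hamsters, 40–45 g, infected with L. donovani. Animals with +1 infection on pre-treatment spleen biopsy randomized, five per group. Intraperitoneal dosing in a vehicle of 10% Tween-80/ethanol (70:30) in ddH2O, 10% final, began 2 days after biopsy and ran 5 consecutive days; vehicle-only controls. Giemsa-stained spleen biopsies taken on day 7 or 28; percentage inhibition computed from initial, treated and untreated-control amastigote counts.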
For the compound `COC(=O)c1c(NCc2ccc(OC)cc2OC)noc1-c1ccc(Cl)cc1Cl`, the inhibition in vivo (as a rule, the relative decrease from the control value, in per cent) at 50 mg/kg came to 50.9%.
Take `COC(=O)c1c(NCCNc2ccnc3cc(Cl)ccc23)noc1-c1ccc(Cl)cc1Cl`: the inhibition in vivo at 50 mg/kg was found to be 19.3%.
For `COC(=O)c1c(NCc2ccccc2)noc1-c1ccc([N+](=O)[O-])cc1`, the inhibition in vivo at 50 mg/kg worked out at 44%.
`COC(=O)c1c([N+](=O)[O-])noc1-c1ccccc1F`: the inhibition in vivo at 50 mg/kg turned out to be 36%.
As to `COC(=O)c1c(NCc2ccc(Cl)cc2)noc1-c1ccc(Cl)cc1Cl`, the inhibition in vivo at 50 mg/kg worked out at 29.2%.
On to `COC(=O)c1c(NCCCCNc2ccnc3cc(Cl)ccc23)noc1-c1cc2c(cc1[N+](=O)[O-])OCO2`, for which the inhibition in vivo at 50 mg/kg stood at 20%.

Another series concerns Leishmania donovani. Briefly: Antileishmanial activity against Leishmania donovani amastigotes infected in golden hamster assessed as reduction in parasite burden in spleen at 30 mg/kg, po initiated after 2 days of pre-treatment biopsy administered for 5 days and measured on day 7 by giemsa staining based assay relative to control. The format is functional. The conditions noted are these: 168 h, time 7 day. The method, boiled down: (§2)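 Male inbred golden hamsters, 40–45 g, infected with L. donovani. Animals with +1 infection on pre-treatment spleen biopsy (5–15 amastigotes/100 spleen cell nuclei) randomized, five per group. Oral dosing in 5% carboxymethyl cellulose vehicle began 2 days after biopsy and ran 5 consecutive days; vehicle-only infected controls. Giemsa-stained spleen biopsies taken on day 7 or 28 after the last dose; PI = 100 – [ANAT × 100/(INAT × TIUC)].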
Take `CCCCCCCCCCCCCCCCOP(=O)([O-])OCC[N+](C)(C)C` [MILTEFOSINE]: the inhibition in vivo at 30 mg/kg was found to be 97.3%.

For a further series, the system named is Leishmania donovani. Briefly: Antileishmanial activity against Leishmania donovani amastigotes infected in golden hamster assessed as reduction in parasite burden in spleen at 50 mg/kg, ip initiated after 2 days of pre-treatment biopsy administered for 5 days and measured on day 28 by giemsa staining based assay relative to control. It counts as functional. The settings on record: 672 h, time 28 day. Summed up:
as §1
With `COC(=O)c1c(NCc2ccc(OC)cc2OC)noc1-c1ccc(Cl)cc1Cl`, the inhibition in vivo at 50 mg/kg is 38%.
As to `COC(=O)c1c(NCc2ccccc2)noc1-c1ccc([N+](=O)[O-])cc1`, the inhibition in vivo at 50 mg/kg turned out to be 75.2%.
For `COC(=O)c1c(NCCCCNc2ccnc3cc(Cl)ccc23)noc1-c1cc2c(cc1[N+](=O)[O-])OCO2`, the inhibition in vivo at 50 mg/kg amounted to 4.38%.

The series is the same for the next values; noted with them: time 28.0 day.
Turning to `COC(=O)c1c(NCCNc2ccnc3cc(Cl)ccc23)noc1-c1ccc(Cl)cc1Cl`, the inhibition entry is “inactive”.
Still for that read-out and setting: under `COC(=O)c1c([N+](=O)[O-])noc1-c1ccccc1F` stands “inactive”; under `COC(=O)c1c(NCc2ccc(Cl)cc2)noc1-c1ccc(Cl)cc1Cl`, “inactive”.

The next series deals with Leishmania donovani. The series can be described thus: Antileishmanial activity against Leishmania donovani amastigotes infected in golden hamster assessed as reduction in parasite burden in spleen at 30 mg/kg, po initiated after 2 days of pre-treatment biopsy administered for 5 days and measured on day 28 by giemsa staining based assay relative to control. The conditions noted are these: 672 h, time 28 day. The format is functional. Summed up:
as §2
As to `CCCCCCCCCCCCCCCCOP(=O)([O-])OCC[N+](C)(C)C` [MILTEFOSINE], the inhibition in vivo at 30 mg/kg was determined as 98.4%.
